DENV2 CPE rescue = inhibitors of DENV2 cytopathic effect | DENV2-infected cells, cytopathic effect rescue, plate reader | CPE inhibition, % at 9.99 µM | 1.7% of 350,000 active; in the data active means CPE inhibition above about 20%, passing the limit was not always enough; inconclusive means no clear call, values can overlap the other calls; tested in BHK-21 cells;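 further: 0% = median of neutral control wells and 100% = median of positive control wells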
XiGFP reactiv = X-chromosome reactivation activator; XiGFP mouse fibroblasts, % GFP-positive cells imaging, 3 d; cells co-treated with 5-aza-dC sensitizer; scaled so ellipticine positive control = 100%; 0.055% of 360,000 active; activation, % at 7.58 µM;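 active means mean normalized replicate activation at least 10% and every replicate at or above 10%; inconclusive means only one of the two criteria met; inactive means mean below 10% and not all replicates reach 10%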;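 further: 0% = median of on-plate neutral control wells and 100% = ellipticine 6 µM median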
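System: XiGFP fibroblasts, SV40-immortalized. Medium: DMEM plus 5-aza-dC sensitizer. Doses: single point. Timing: 3 d treatment, 15 min room-temperature fixation. Control set: ellipticine 6 µM.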
FGF22 binding-1 = shifts melting point of recombinant human FGF22; Q9HCT0; recombinant FGF22 thermal shift, SYPRO orange fluorescence; percent of sucrose octasulfate shift, DMSO zero; activity (Tm shift, normalised), % at 9.99 µM; 1.5% of 340,000 active;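 active means mean Tm shift, scaled 0 neutral to 100 positive control, at about 1.3% or above, every replicate too, limit read from the data; inconclusive means no clear call, values can overlap the other calls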
Target sequence (Q9HCT0 whole entry, looked up): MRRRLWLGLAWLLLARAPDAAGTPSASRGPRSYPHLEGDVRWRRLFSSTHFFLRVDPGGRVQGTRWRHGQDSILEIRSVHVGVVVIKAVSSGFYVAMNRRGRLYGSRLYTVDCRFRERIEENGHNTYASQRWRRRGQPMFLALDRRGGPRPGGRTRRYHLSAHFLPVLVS
FN deposit inh = fibronectin deposition inhibition; AH1F fibroblasts, Alexa488-fibronectin deposition fluorescence, overnight; inhibition, % at 12.6 µM; 0.086% of 350,000 active; AID 743247;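 active means mean inhibition across replicates of 30% or more, regardless of how many single replicates reach that level; inconclusive means mean under 30% yet at least half of replicates reach 30%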;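 further: positive control wells lacked labelled fibronectin entirely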
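Schedule: 1 h cell adhesion before compound, then overnight fibronectin incubation; test system: AH1F fibroblast monolayer depositing Alexa488-labelled fibronectin into matrix; quantity: 10000 AH1F cells per well; probe or stimulus: fluorescent fibronectin at 24 nM final; signal: fluorescence, ex 485 nm, em 525 nm; evaluation: percent inhibition as loss of matrix-bound fibronectin fluorescence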
ARNT TACC3 PPI = ARNT/TACC3 interaction disruption; Q9Y6A5; inhibition, % at 9.99 µM; 0.66% of 390,000 active; AlphaScreen His-ARNT PAS-B/GST-TACC3 binding, luminescence; TACC3 fragment carries E629A point mutation;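 active means mean inhibition of replicates at least 50% and at least half of replicates each reaching 50%; inconclusive means half or more replicates reach 50% but mean below 50%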;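 further: 0% = complete ARNT plus TACC3 wells and 100% = ARNT alone without TACC3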
SIRT5 block = inhibitors of human sirtuin-5 desuccinylase; Q9NXA8; Purified SirT5, succinyl-peptide AMC, trypsin-coupled fluorescence; inhibition, % at 15 µM; 1.1% of 330,000 active; AID 652115; in the data active means inhibition above about 15%; inconclusive means no clear call, values can overlap the other calls
Target sequence (Q9NXA8 whole entry, looked up): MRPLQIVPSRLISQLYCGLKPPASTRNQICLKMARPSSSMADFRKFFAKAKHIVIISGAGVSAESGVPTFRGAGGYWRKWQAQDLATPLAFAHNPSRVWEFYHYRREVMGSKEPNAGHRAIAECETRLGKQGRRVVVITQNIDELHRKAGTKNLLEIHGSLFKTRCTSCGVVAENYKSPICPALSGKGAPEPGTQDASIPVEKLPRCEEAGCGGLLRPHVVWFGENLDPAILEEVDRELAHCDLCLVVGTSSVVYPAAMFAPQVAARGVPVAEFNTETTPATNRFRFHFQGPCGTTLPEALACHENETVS
FGF22 binding-2 = binders of human FGF22 by thermal shift | shares compounds with FGF22 binding-1 | recombinant FGF22 thermal shift, SYPRO orange fluorescence | thermal shift activity, °C (ΔTm) at 38 µM | 2% of 1,000 active | AID 720646;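 active means fitted rise in melting shift crosses a set limit at or below the top valid dose tested; inconclusive means flat fit at mid-level activity, or a poor quality fit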
FGF22 TSA DP = binders of human FGF22 by thermal shift. Thermal shift assay, SYPRO orange, melting temperature shift. Tm shift (activity), % at 38 µM. shares compounds with FGF22 binding-1. 50 tested, under 10 active;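 active means compounds whose fitted dose curve of melting temperature shift rises past a set threshold within the tested doses; inconclusive means flat curve at moderate activity, or poor curve fit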
SYPRO no-protein = compound-only SYPRO artifact for FGF22 binders; 2% of 1,000 active; compound-only SYPRO orange thermal shift counter-screen, no protein; AID 743019; shares compounds with FGF22 binding-1; AC50, µM (highest dose often 38 µM);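 active means rising signal whose fitted curve reaches the 0.54 level within the top valid dose, showing a melting point, actives reach about 13 µM in these data; inactive means the rest, including activity in the opposite direction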; further: value is where the raw curve crosses a fixed level and not half-maximal
* marks the source's active call; other numbers are inactive results; i = inactive; ? = inconclusive; / = no result shown; [ ] = remark or other dose. The list is not random: actives were taken first. Their share in the collection is about 3.8%.

SMILES	DENV2 CPE rescue	XiGFP reactiv	FGF22 binding-1	FN deposit inh	ARNT TACC3 PPI	SIRT5 block	FGF22 binding-2	SYPRO no-protein	others
CN(C)CCC(C(=O)c1ccccc1)c1ccccn1 (configuration not stated)	/	/	/	/	-3	/	/	/
CC(=O)Nc1cccc(C(=O)N/N=C/c2c[nH]c3ccccc23)c1	0	0	3.8*	1	-8	5	/	i	FGF22 TSA DP=0
O=C(Nc1nnc(C(F)(F)F)s1)c1ccc(Br)s1	-5	0	2.0*	-3	-3	3	-0.072	i
CC(NC(=O)C(c1ccccc1)c1ccccc1)C(=O)O (configuration not stated)	4	/	0	/	-3	-1	/	/
COc1ccc(N(CC(=O)N/N=C/c2ccc(OC)c(OC)c2)S(=O)(=O)c2ccccc2)cc1	2	0	1.5*	-1	3	2	0.15	i
O=C(N/N=C/c1ccc[nH]1)c1cc2ccccc2cc1O	-9	0	1.8*	6	10	5	0.084	i
Cc1ccc(-n2c(O)c(C=NC3CCS(=O)(=O)C3)c3ccccc3c2=O)cc1C (configuration not stated)	19	/	1.7*	/	-24	-1	0.035	i
COc1ccccc1C(CNC(=O)c1cccc(S(=O)(=O)N2CCCc3ccccc32)c1)N(C)C (configuration not stated)	-1	0	0	5	/	-8	/	/
N#C[C@H]1[C@@H](c2ccc(C#CCC3CCCC3)cc2)[C@H](CO)N1C(=O)CN1CCOCC1	1	0	19*	5	3	-3	0.21[42 µM]	i
O=C(N/N=C/c1c[nH]c2ccccc12)c1cccc(O)c1	0	0	2.1*	-3	8	1	0.52	i	FGF22 TSA DP=1
O=C(CCNC(=O)c1ccccc1Cl)Nc1nc2ccc(F)cc2s1	11	0	2.7*	3	/	-4	0.035	i
O=C(C1CCCC1)N1CC(=O)N2[C@H](CO)[C@H](c3ccc(-c4ccccc4F)cc3)[C@@H]2C1	?	0	/	2	/	0	/	/
C[C@@H]1CN([C@@H](C)CO)C(=O)c2cccc(NC(=O)Nc3ccccc3)c2O[C@@H]1CN(C)Cc1ccc(-c2ccccc2)cc1	5	0	0	/	10	1	/	/
N#C/C(=C\c1ccc(N2CCOCC2)c([N+](=O)[O-])c1)c1nc2ccccc2[nH]1	-6	0	1.7*	-11	0	/	-0.052	i
COc1cccc(-c2coc3c(C)c4oc(=O)c(CC(=O)O)c(C)c4cc23)c1	2	0	0	3	14	2	/	/
COc1ccc(NC(=O)Nc2ccc3c(c2)CC(=O)N([C@@H](C)CO)C[C@H](C)[C@@H](CN(C)S(=O)(=O)c2ccc(F)cc2)O3)cc1	0	-1	0	-4	8	9	/	/
CCCn1c(=O)[nH]c(=O)c2c1nc(-c1cccs1)n2CCOC	1	0	4.7*	6	0	-7	0.15	i
O=C(N/N=C/c1c[nH]c2ccccc12)c1cccc(Cl)c1	-1	0	2.8*	4	9	2	/	i	FGF22 TSA DP=0
C/C=C/c1ccc([C@H]2[C@@H](CO)N(S(=O)(=O)CC)[C@H]2CN(C)C(=O)CC)cc1	?	0	/	-2	/	0	/	/
O=C(NCc1ccc(F)cc1)[C@H]1[C@H](CO)[C@H]2Cn3c(cccc3=O)[C@H]2N1CC1CC1	-1	0	0	/	-6	0	/	/
CCN1[C@@H]2c3ccc(-c4ccc(F)cc4)c(=O)n3C[C@@H]2[C@@H](CO)[C@@H]1C(=O)NCc1ccncn1	-6	0	0	/	-1	3	/	/
Cc1ccc(NC(=O)c2ccc(OCc3c(C)noc3C)cc2)c(C)c1	16	0	1.6*	-1	-2	-6	/	i
Cc1noc(C)c1NC(=O)N[C@@H]1C=C[C@H](CC(=O)Nc2ccc(-c3ccccc3)cc2)O[C@@H]1CO	-7	0	1.9*	-12	/	-3	0.018[42 µM]	i
COc1cc(NS(=O)(=O)c2ccc(NS(=O)(=O)c3ccc(C)cc3)cc2)nc(OC)n1	-2	0	3.1*	10	-2	-27	-0.025	i
Cn1c(=O)c2c(-c3ccccc3)n(-c3cc(Cl)c([N+](=O)[O-])cc3O)cc2n(C)c1=O	-12	/	1.6*	1	/	1	/	i
SMILES	DENV2 CPE rescue	XiGFP reactiv	FGF22 binding-1	FN deposit inh	ARNT TACC3 PPI	SIRT5 block	FGF22 binding-2	SYPRO no-protein	others
COc1ccc2c3c(n(C)c2c1)[C@H](CO)N(Cc1ccc2c(c1)OCO2)CC31CCN(C(=O)C2CC2)CC1	/	0	/	/	/	/	/	/
CC(=O)Nc1ccc(NC(=O)Nc2ccccc2)cc1	7	0	1.8*	0	1	9	0.19	i	FGF22 TSA DP=0
C[C@@H]1CN([C@H](C)CO)C(=O)CCCn2cc(nn2)CO[C@H]1CN(C)Cc1ccc2c(c1)OCO2	-2	0	0	-7	-7	-3	/	/
C[C@H](CO)N1C[C@H](C)[C@H](CN(C)C(=O)Nc2ccccc2)Oc2ccc(NC(=O)Nc3ccccc3)cc2CC1=O	11	0	1.2*	/	9	3	0.13	i
CCCC(=O)Nc1ccc2c(c1)C(=O)N(C)C[C@H](OC)[C@@H](C)CN(C(=O)c1ccccn1)[C@@H](C)CO2	5	0	0	3	-4	0	/	/
C[C@@H]1CN([C@@H](C)CO)S(=O)(=O)c2ccc(C#CC3CC3)cc2O[C@H]1CN(C)Cc1ccncc1	6	0	-1	-1	27	1	/	/
O=C(C[C@H]1C[C@H]2c3cc(NC(=O)CC4CC4)ccc3O[C@H]2[C@H](CO)O1)NCc1cccnc1	-2	0	0	1	-5	-3	/	/
C[C@H](CO)N1C[C@H](C)[C@@H](CN(C)CC2CC2)OCCCC[C@H](C)Oc2ccc(NS(=O)(=O)c3ccc(F)cc3)cc2C1=O	8	0	0	/	-8	-1	/	/
O=C(C[C@H]1C[C@@H]2c3cc(NC(=O)NC4CCCC4)ccc3O[C@@H]2[C@H](CO)O1)NCc1ccc2c(c1)OCO2	/	0	1.9*	/	2	1	-0.076	i
CC(=O)N1[C@H](CO)[C@H](c2ccc(-c3cccnc3)cc2)[C@@H]1CNC(=O)C1CCC1	17	0	/	-7	/	-3	/	/
O=C(CC1CC1)N1CC2(C1)[C@H](c1ccccc1)[C@H](CO)N2C(=O)c1cnccn1	-2	0	1.4*	/	/	-2	0.17[42 µM]	i
CCOC(=O)C1CCN(C(=O)CNC(=O)c2nn(-c3ccc(OC)cc3OC)c(=O)c3ccccc23)CC1	13	1	1.6*	-4	22	-3	0.054	i

Assay outcomes from PubChem BioAssay.
